Columns and labels:
[1] = tested on: Kidney; assay: Drug uptake in Wistar rat kidney assessed as peonidin 3-glucoside level by assuming kidney mass was 2.4 gram at 0.67 umol, iv after 5 mins by mass spectrometry analysis; assay type: ADME, organism-based; settings: in vivo
Method in brief: (§1)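 Cyanidin 3-glucoside in saline was given as one iliac-vein injection (0.67 μmol) to fasting, anaesthetized rats, which were killed at 15 s, 1, 5 or 15 min. Kidneys were homogenized, extracted in methanol, cleaned up by SPE and analysed by LC-MS/MS.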

[2] = tested on: Kidney; assay: Drug uptake in Wistar rat kidney assessed as peonidin 3-glucoside level by assuming kidney mass was 2.4 gram at 0.67 umol, iv after 0.25 mins by mass spectrometry analysis; assay type: ADME, organism-based; settings: in vivo, 15 s; method in brief: as §1
[3] = Drug uptake in Wistar rat bile assessed as peonidin 3-glucoside level at 0.67 umol, iv after 15 mins by mass spectrometry analysis; assay type: ADME, organism-based; settings: in vivo, 0.25 h, read-out: Drug uptake
Method in brief: (§2)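 Cyanidin 3-glucoside in saline was injected into the iliac vein of fasting, anaesthetized rats (0.67 μmol; 76 μM in plasma). Urine and bile were collected to 15 min, and their volumes were measured. Anthocyanin levels were measured by LC-MS and corrected for recovery from spiked standards. Amounts are given per collected volume (n = 9 urine, n = 4 bile).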

[4] = tested on: Liver; assay: Drug uptake in Wistar rat liver assessed as peonidin 3-glucoside level at 0.67 umol, iv after 1 min by mass spectrometry analysis; assay type: ADME, organism-based; settings: in vivo
Method in brief: (§3)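 Fasting, anaesthetized rats received cyanidin 3-glucoside in saline into the iliac vein (0.67 μmol) and were killed at 15 s, 1, 5 or 15 min. Liver homogenates were methanol-extracted, cleaned up by SPE and quantified by LC-MS/MS.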

[5] = Drug uptake in Wistar rat urine assessed as peonidin 3-glucoside level at 0.67 umol, iv after 15 mins by mass spectrometry analysis; assay type: ADME, organism-based; settings: in vivo, 0.25 h, read-out: Drug uptake
Method in brief: (§4)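 Fasted, anaesthetized rats received the anthocyanin in saline as a 0.67 μmol iliac-vein bolus (76 μM in plasma). They were sacrificed at 15 s, 1, 5 or 15 min, and plasma, kidneys, liver, urine and bile were collected. Anthocyanins were methanol-extracted, SPE-cleaned and quantified by MS (tandem MS for trace metabolites), then corrected for recovery measured on spiked blood, homogenates and urine. Amounts assume 8.8 mL plasma, 2.4 g kidney and 7.0 g liver, with urine and bile volumes measured.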

[6] = tested on: Kidney; assay: Drug uptake in Wistar rat kidney assessed as peonidin 3-glucoside level at 0.67 umol, iv after 15 mins by mass spectrometry analysis; assay type: ADME, organism-based; settings: in vivo, 0.25 h, read-out: Drug uptake; method in brief: as §1
[7] = tested on: Kidney; assay: Drug uptake in Wistar rat kidney assessed as peonidin 3-glucoside level at 0.67 umol, iv after 1 min by mass spectrometry analysis; assay type: ADME, organism-based; settings: in vivo, read-out: Drug uptake; method in brief: as §1
[8] = tested on: Liver; assay: Drug uptake in Wistar rat liver assessed as peonidin 3-glucoside level by assuming liver mass was 7 grams at 0.67 umol, iv after 15 mins by mass spectrometry analysis; assay type: ADME, organism-based; settings: in vivo, 0.25 h; method in brief: as §3
[9] = tested on: Liver; assay: Drug uptake in Wistar rat liver assessed as peonidin 3-glucoside level at 0.67 umol, iv after 5 mins by mass spectrometry analysis; assay type: ADME, organism-based; settings: in vivo, read-out: Drug uptake; method in brief: as §3
[10] = Drug uptake in Wistar rat bile assessed as peonidin 3-glucoside level by assuming plasma volume was 8.8 mL at 0.67 umol, iv after 15 mins by mass spectrometry analysis; assay type: ADME, organism-based; settings: in vivo, 0.25 h
[11] = tested on: Plasma; assay: Drug uptake in Wistar rat plasma assessed as peonidin 3-glucoside level at 0.67 umol, iv after 0.25 mins by mass spectrometry analysis; assay type: ADME, organism-based; settings: in vivo, 15 s; method in brief: as §4
[12] = tested on: Nucleic Acid; assay: Ratio of drug uptake in urine to kidney in Wistar rat assessed as peonidin 3-glucoside level at 0.67 umol, iv after 15 mins by mass spectrometry analysis; assay type: ADME, organism-based; settings: in vivo, 0.25 h
[13] = Drug excretion in Wistar rat urine assessed as peonidin 3-glucoside level at 0.67 umol, iv after 15 mins by mass spectrometry analysis; assay type: ADME, organism-based; settings: in vivo, 0.25 h; method in brief: as §2
[14] = tested on: Kidney; assay: Drug uptake in Wistar rat kidney assessed as peonidin 3-glucoside level by assuming kidney mass was 2.4 gram at 0.67 umol, iv after 15 mins by mass spectrometry analysis; assay type: ADME, organism-based; settings: in vivo, 0.25 h; method in brief: as §1
[15] = tested on: Liver; assay: Drug uptake in Wistar rat liver assessed as peonidin 3-glucoside level by assuming liver mass was 7 grams at 0.67 umol, iv after 0.25 mins by mass spectrometry analysis; assay type: ADME, organism-based; settings: in vivo, 15 s; method in brief: as §3
[16] = tested on: Plasma; assay: Drug uptake in Wistar rat plasma assessed as peonidin 3-glucoside level at 0.67 umol, iv after 15 mins by mass spectrometry analysis; assay type: ADME, organism-based; settings: in vivo, 0.25 h; method in brief: as §4
[17] = Drug excretion in Wistar rat bile assessed as peonidin 3-glucoside level at 0.67 umol, iv after 15 mins by mass spectrometry analysis; assay type: ADME, organism-based; settings: in vivo, 0.25 h; method in brief: as §2
[18] = tested on: Kidney; assay: Drug uptake in Wistar rat kidney assessed as peonidin 3-glucoside level by assuming kidney mass was 2.4 gram at 0.67 umol, iv after 1 min by mass spectrometry analysis; assay type: ADME, organism-based; settings: in vivo; method in brief: as §1
[19] = tested on: Liver; assay: Drug uptake in Wistar rat liver assessed as peonidin 3-glucoside level at 0.67 umol, iv after 0.25 mins by mass spectrometry analysis; assay type: ADME, organism-based; settings: in vivo, 15 s; method in brief: as §3
[20] = Drug uptake in Wistar rat urine assessed as peonidin 3-glucoside level by assuming plasma volume was 8.8 mL at 0.67 umol, iv after 15 mins by mass spectrometry analysis; assay type: ADME, organism-based; settings: in vivo, 0.25 h; method in brief: as §4
[21] = tested on: Liver; assay: Drug uptake in Wistar rat liver assessed as peonidin 3-glucoside level by assuming liver mass was 7 grams at 0.67 umol, iv after 1 min by mass spectrometry analysis; assay type: ADME, organism-based; settings: in vivo; method in brief: as §3
[22] = tested on: Nucleic Acid; assay: Ratio of drug uptake in bile to liver in Wistar rat assessed as peonidin 3-glucoside level at 0.67 umol, iv after 15 mins by mass spectrometry analysis; assay type: ADME, organism-based; settings: in vivo, 0.25 h
[23] = tested on: Kidney; assay: Drug uptake in Wistar rat kidney assessed as peonidin 3-glucoside level at 0.67 umol, iv after 0.25 mins by mass spectrometry analysis; assay type: ADME, organism-based; settings: in vivo, 15 s, read-out: Drug uptake; method in brief: as §1
[24] = tested on: Plasma; assay: Drug uptake in Wistar rat plasma assessed as peonidin 3-glucoside level at 0.67 umol, iv after 1 min by mass spectrometry analysis; assay type: ADME, organism-based; settings: in vivo; method in brief: as §4
[25] = tested on: Liver; assay: Drug uptake in Wistar rat liver assessed as peonidin 3-glucoside level at 0.67 umol, iv after 15 mins by mass spectrometry analysis; assay type: ADME, organism-based; settings: in vivo, 0.25 h; method in brief: as §3
[26] = tested on: Liver; assay: Drug uptake in Wistar rat liver assessed as peonidin 3-glucoside level by assuming liver mass was 7 grams at 0.67 umol, iv after 5 mins by mass spectrometry analysis; assay type: ADME, organism-based; settings: in vivo; method in brief: as §3
[27] = tested on: Kidney; assay: Drug uptake in Wistar rat kidney assessed as peonidin 3-glucoside level at 0.67 umol, iv after 5 mins by mass spectrometry analysis; assay type: ADME, organism-based; settings: in vivo, read-out: Drug uptake; method in brief: as §1
[28] = Ratio of drug uptake in urine to kidney in Wistar rat assessed as petunidin 3-glucoside level at 0.67 umol, iv after 15 mins by mass spectrometry analysis; settings: in vivo, 0.25 h
[29] = tested on: Plasma; assay: Drug uptake in Wistar rat plasma assessed as petunidin 3-glucoside level at 0.67 umol, iv after 0.25 mins by tandem mass spectrometry; assay type: ADME, organism-based; settings: in vivo, 15 s; method in brief: as §4
[30] = tested on: Plasma; assay: Drug uptake in Wistar rat plasma assessed as petunidin 3-glucoside level at 0.67 umol, iv after 1 min by tandem mass spectrometry; assay type: ADME, organism-based; settings: in vivo; method in brief: as §4
[31] = tested on: Kidney; assay: Drug uptake in Wistar rat kidney assessed as petunidin 3-glucoside level at 0.67 umol, iv after 5 mins by tandem mass spectrometry; assay type: ADME, organism-based; settings: in vivo, read-out: Drug uptake
[32] = tested on: Kidney; assay: Drug uptake in Wistar rat kidney assessed as petunidin 3-glucoside level by assuming kidney mass was 2.4 gram at 0.67 umol, iv after 15 mins by tandem mass spectrometry; assay type: ADME, organism-based; settings: in vivo, 0.25 h; method in brief: as §1
[33] = tested on: Kidney; assay: Drug uptake in Wistar rat kidney assessed as petunidin 3-glucoside level by assuming kidney mass was 2.4 gram at 0.67 umol, iv after 5 mins by tandem mass spectrometry; assay type: ADME, organism-based; settings: in vivo; method in brief: as §1
[34] = Drug excretion in Wistar rat urine assessed as petunidin 3-glucoside level at 0.67 umol, iv after 15 mins by mass spectrometry analysis; assay type: ADME, organism-based; settings: in vivo, 0.25 h
[35] = tested on: Kidney; assay: Drug uptake in Wistar rat kidney assessed as petunidin 3-glucoside level at 0.67 umol, iv after 15 mins by tandem mass spectrometry; assay type: ADME, organism-based; settings: in vivo, 0.25 h, read-out: Drug uptake; method in brief: as §1

**Q.** Which Drug uptake [1] does the source give for COc1cc(-c2[o+]c3cc(O)cc(O)c3cc2O[C@@H]2O[C@H](CO)[C@@H](O)[C@H](O)[C@H]2O)ccc1O here?
**A.** 38.8 nmol

**Q.** What about the Drug uptake [2] of the same molecule?
**A.** 46 nmol

**Q.** What about the concentration [3] of the same molecule?
**A.** 398 µM

**Q.** And the Drug uptake [4]?
**A.** 11.5 µM

**Q.** What about the concentration [5] of the same molecule?
**A.** 707 µM

**Q.** What about the concentration [6] of the same molecule?
**A.** 20.5 µM

**Q.** And the concentration [7]?
**A.** 41.5 µM

**Q.** What about the Drug uptake [8] of the same molecule?
**A.** 31.9 nmol

**Q.** What about the concentration [9] of the same molecule?
**A.** 4.9 µM

**Q.** What about the Drug uptake [10] of the same molecule?
**A.** 58.5 nmol

**Q.** And the concentration [11]?
**A.** 1.2 µM

**Q.** What about the Ratio [12] of the same molecule?
**A.** 34.5

**Q.** And the Activity [13]?
**A.** 14.7%

**Q.** What about the Drug uptake [14] of the same molecule?
**A.** 49.2 nmol

**Q.** And the Drug uptake [15]?
**A.** 41.1 nmol

**Q.** And the concentration [16]?
**A.** 0.6 µM

**Q.** And the Activity [17]?
**A.** 8.8%

**Q.** And the Drug uptake [18]?
**A.** 99.5 nmol

**Q.** What about the Drug uptake [19] of the same molecule?
**A.** 5.9 µM

**Q.** And the Drug uptake [20]?
**A.** 98.7 nmol

**Q.** And the Drug uptake [21]?
**A.** 80.4 nmol

**Q.** And the Ratio [22]?
**A.** 86.5

**Q.** And the concentration [23]?
**A.** 19.2 µM

**Q.** What about the concentration [24] of the same molecule?
**A.** 0.5 µM

**Q.** And the Drug uptake [25]?
**A.** 4.6 µM

**Q.** What about the Drug uptake [26] of the same molecule?
**A.** 34.5 nmol

**Q.** What about the concentration [27] of the same molecule?
**A.** 16.1 µM

**Q.** With COc1cc(-c2[o+]c3cc(O)cc(O)c3cc2O[C@@H]2O[C@H](CO)[C@@H](O)[C@H](O)[C@H]2O)cc(O)c1O as the molecule, how does the Ratio [28] read?
**A.** 4.5

**Q.** What about the concentration [29] of the same molecule?
**A.** 0.002 µM

**Q.** What about the concentration [30] of the same molecule?
**A.** 0.002 µM

**Q.** What about the concentration [31] of the same molecule?
**A.** 0.879 µM

**Q.** What about the Drug uptake [32] of the same molecule?
**A.** 2317 pmol

**Q.** And the Drug uptake [33]?
**A.** 2210 pmol

**Q.** And the Activity [34]?
**A.** 0.1%

**Q.** What about the concentration [35] of the same molecule?
**A.** 0.966 µM

— ChEMBL document CHEMBL1782040, “Exceptionally fast uptake and metabolism of cyanidin 3-glucoside by rat kidneys and liver” (J Nat Prod, 2011)
